# Source: ChEMBL document CHEMBL3627694, “Estrogenic activity of bis(4-hydroxyphenyl)methanes with cyclic hydrophobic structure” (Bioorg Med Chem, 2015)
# Assays:
# MCF7 [1] = assay: Estrogenic activity in human MCF7 cells assessed as increase in cell proliferation incubated for 4 days by WST-8 assay; format: functional, cell-based; settings: MCF7, 96 h
# Method in brief: (§1)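 MCF-7 cells kept in D-MEM with 10% FBS at 37 °C, 5% CO2. Before assay, switched to phenol red-free low-glucose D-MEM with 5% sFBS and seeded at 2000 cells/well. Serial dilutions, 1×10^-13 to 1×10^-6 M, given alone, DMSO as control. 4 days in triplicate, medium replaced after 2 days. WST-8 added, absorbance at 450 nm after 2–4 h. EC50 from sigmoidal curves; Emax relative to E2 as 100.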
# MCF7 [2] = assay: Anti-estrogenic activity in human MCF7 cells assessed as reduction in estradiol-induced increase in cell proliferation incubated for 4 days by WST-8 assay; format: functional, cell-based; settings: MCF7, 96 h
# Method in brief: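 MCF-7 cells in phenol red-free low-glucose D-MEM with 5% sFBS, 2000 cells/well. Serial dilutions, 1×10^-13 to 1×10^-6 M, given with 0.1 nM estradiol, DMSO as control. 4 days in triplicate, medium with compound and estradiol renewed at day 2. Growth read by WST-8, absorbance at 450 nm after 2–4 h. IC50 from sigmoidal dose–response curves.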
# [3] = biological target: Estrogen receptor beta (Homo sapiens) (UniProt Q92731); assay: Displacement of [6,7-3H]17 beta-estradiol from human recombinant ER beta assessed as relative binding affinity incubated for 18 hrs at 4 degC by radiometric binding assay relative to estradiol
# Estrogen receptor beta (Homo sapiens), sequence (Q92731 whole entry): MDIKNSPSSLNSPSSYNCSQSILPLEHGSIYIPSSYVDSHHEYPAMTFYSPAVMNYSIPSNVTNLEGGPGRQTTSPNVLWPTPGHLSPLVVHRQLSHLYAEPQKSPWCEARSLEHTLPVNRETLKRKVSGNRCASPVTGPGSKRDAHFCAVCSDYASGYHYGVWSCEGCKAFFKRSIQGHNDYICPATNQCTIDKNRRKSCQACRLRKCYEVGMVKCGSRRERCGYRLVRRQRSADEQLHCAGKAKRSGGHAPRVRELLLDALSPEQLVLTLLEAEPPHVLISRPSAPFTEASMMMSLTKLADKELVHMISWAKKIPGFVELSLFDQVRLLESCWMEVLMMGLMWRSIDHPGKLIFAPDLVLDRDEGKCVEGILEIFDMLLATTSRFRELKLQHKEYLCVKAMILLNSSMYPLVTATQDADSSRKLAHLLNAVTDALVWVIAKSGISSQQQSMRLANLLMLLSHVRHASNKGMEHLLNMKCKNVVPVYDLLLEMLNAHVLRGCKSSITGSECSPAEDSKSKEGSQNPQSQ
# Method in brief: (§2)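 Human recombinant ERα or ERβ, 0.5 µg/tube, in buffer of 20 mM Tris–HCl pH 8.0, 0.3 M NaCl, 1 mM EDTA, 10 mM 2-mercaptoethanol, 0.2 mM PMSF. Incubated with 4 nM [6,7-³H]17β-estradiol ± unlabeled competitor, 4 °C, 18 h, in duplicate. Collected on nitrocellulose filter, washed, read by liquid scintillation. RBA taken with estradiol as 100; […] is the ERβ/ERα RBA ratio.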
# [4] = biological target: T1, Estrogen receptor (Homo sapiens) (UniProt P03372); assay: Displacement of [6,7-3H]17 beta-estradiol from human recombinant ER alpha assessed as relative binding affinity incubated for 18 hrs at 4 degC by radiometric binding assay relative to estradiol; method in brief: as §2
# T1 sequence (whole entry): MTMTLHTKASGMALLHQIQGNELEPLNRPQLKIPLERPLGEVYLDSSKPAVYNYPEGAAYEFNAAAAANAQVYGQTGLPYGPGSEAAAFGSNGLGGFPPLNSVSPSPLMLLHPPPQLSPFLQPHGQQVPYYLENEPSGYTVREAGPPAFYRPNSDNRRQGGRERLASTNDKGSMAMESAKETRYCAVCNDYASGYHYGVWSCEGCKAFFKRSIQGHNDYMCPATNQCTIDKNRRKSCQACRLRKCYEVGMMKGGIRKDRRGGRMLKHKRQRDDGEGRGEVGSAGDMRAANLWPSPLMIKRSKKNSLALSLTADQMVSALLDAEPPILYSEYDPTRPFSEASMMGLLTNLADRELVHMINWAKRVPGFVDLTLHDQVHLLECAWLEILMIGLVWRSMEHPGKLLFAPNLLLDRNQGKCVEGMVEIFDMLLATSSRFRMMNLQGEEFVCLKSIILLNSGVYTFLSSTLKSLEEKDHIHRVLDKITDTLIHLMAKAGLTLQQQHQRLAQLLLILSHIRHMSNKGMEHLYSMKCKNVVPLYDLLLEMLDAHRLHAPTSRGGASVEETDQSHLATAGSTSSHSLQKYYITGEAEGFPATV
# MCF7 [5] = assay: Estrogenic activity in human MCF7 cells assessed as increase in cell proliferation incubated for 4 days by WST-8 assay relative to estradiol; format: functional; settings: MCF7, 96 h; method in brief: as §1
# Homo sapiens = species on record: Homo sapiens; assay: Ratio of RBA for human recombinant ER beta to RBA for human recombinant ER alpha; method in brief: as §2
SMILES,EC50 (MCF7 [1]),IC50 (MCF7 [2]),RBA [3],RBA [4],Ratio (Homo sapiens),Emax (MCF7 [5])
Oc1ccc(C(c2ccc(O)cc2)C2CCCCC2)cc1,54.1 nM,> 1000 nM,15.5%,6.71%,2.3,79%
Oc1ccc(C(c2ccc(O)cc2)C2CCC(Br)(Br)CC2)cc1,211 nM,> 1000 nM,0.18%,0.957%,0.2,64%
Oc1ccc(C(c2ccc(O)cc2)C2CCC3(CC2)OCCO3)cc1,,> 1000 nM,0.219%,0.465%,0.5,22%
Oc1ccc(C(c2ccc(O)cc2)C2CCCC3(CCCCC3)C2)cc1 (stereo unspecified),0.8 nM,> 1000 nM,29.3%,21.9%,1.3,74%
Oc1ccc(C(c2ccc(O)cc2)C2CCCC(Cl)(Cl)C2)cc1 (stereo unspecified),4.6 nM,> 1000 nM,15.7%,15.3%,1,70%
CC1(C)CCCC(C(c2ccc(O)cc2)c2ccc(O)cc2)C1 (stereo unspecified),2.4 nM,64.9 nM,30.7%,98.8%,0.3,74%
CC1(C)CC(C(c2ccc(O)cc2)c2ccc(O)cc2)CC(C)(C)C1,,63.1 nM,35.2%,28.4%,1.2,32%
Oc1ccc(C(c2ccc(O)cc2)C2CCCC2)cc1,48.8 nM,> 1000 nM,13.7%,4.61%,3,69%
Oc1ccc(C(c2ccc(O)cc2)C2CCCC3(C2)SCCCS3)cc1 (stereo unspecified),0.39 nM,> 1000 nM,8.43%,50.6%,0.2,80%

# Continued, in another order:
EC50 (MCF7 [1]),IC50 (MCF7 [2]),RBA [3],RBA [4],Ratio (Homo sapiens),SMILES,Emax (MCF7 [5])
16.6 nM,19.6 nM,4.29%,5.78%,0.7,Oc1ccc(C(c2ccc(O)cc2)C2CCCC(F)(F)C2)cc1 (stereo unspecified),58%
68.4 nM,> 1000 nM,3.02%,3.64%,1.2,CC1(C)CCC(C(c2ccc(O)cc2)c2ccc(O)cc2)CC1,72%
22.5 nM,> 1000 nM,3.93%,2.71%,1.3,Oc1ccc(C(c2ccc(O)cc2)C2CCC(F)(F)CC2)cc1,80%
304 nM,> 1000 nM,0.158%,0.662%,0.2,Oc1ccc(C(c2ccc(O)cc2)C2CCC(Cl)(Cl)CC2)cc1,78%
